Measurements published in ChEMBL document CHEMBL1150768, “Conformationally constrained analogues of N-(piperidinyl)-5-(4-chlorophenyl)-1-(2,4- dichlorophenyl)-4-methyl-1H-pyrazole-3-carboxamide (SR141716): design, synthesis, computational analysis, and biological evaluations” (J Med Chem, 2008).
pKi: −log10 of the molar value.

Tests used:
Homo sapiens = organism: Homo sapiens; assay: Selectivity for human CB2 receptor over human CB1 receptor
Cannabinoid receptor 1 [1] = molecular target: T1, Cannabinoid receptor 1 (Homo sapiens, UniProt P21554); assay: biochemical; type: cell-based, HEK293
Cannabinoid receptor 1 [2] = molecular target: T1, Cannabinoid receptor 1; assay: biochemical; type: cell-based, CHO-K1
Cannabinoid receptor 2 [3] = molecular target: T2, Cannabinoid receptor 2 (Homo sapiens, UniProt P34972); assay: Displacement of [3H]CP-55940 from human CB2 receptor expressed in CHO-K1 cells; type: cell-based
Outline: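 Human CB2 expressed in CHO-K1 cell membranes, […]. Nonspecific binding with 10 µM unlabeled agonist. Glass-fiber filtration, then liquid scintillation counting. Duplicates, 3-6 independent experiments.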

Cannabinoid receptor 1 [4] = molecular target: T1, Cannabinoid receptor 1; assay: Binding affinity to CB1 receptor
Outline: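 Membranes from HEK-293 cells expressing human CB1. […] incubated with tritiated agonist radioligand (7.2 nM) or [3H]SR141716 (20 nM) in 50 mM Tris-HCl, 1 mM EDTA, 3 mM MgCl2, 5 mg/mL BSA, pH 7.4, for 1 h at 30 °C. Nonspecific binding taken with 10 µM unlabeled ligand. Filtration, then scintillation counting. Duplicates, 3-6 independent experiments.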

Cannabinoid receptor 2 [5] = molecular target: T2, Cannabinoid receptor 2; assay: Binding affinity to CB2 receptor
Outline: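 Human CB2 expressed in CHO-K1 cell membranes, […]. Displacement of tritiated agonist radioligand (ca. 130 Ci/mmol, 7.2 nM) in Tris-HCl/EDTA/MgCl2/BSA buffer at pH 7.4, 1 h at 30 °C. Nonspecific binding with 10 µM unlabeled agonist. Glass-fiber filtration, then liquid scintillation counting. Duplicates, 3-6 independent experiments.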

T1 sequence (P21554 whole entry): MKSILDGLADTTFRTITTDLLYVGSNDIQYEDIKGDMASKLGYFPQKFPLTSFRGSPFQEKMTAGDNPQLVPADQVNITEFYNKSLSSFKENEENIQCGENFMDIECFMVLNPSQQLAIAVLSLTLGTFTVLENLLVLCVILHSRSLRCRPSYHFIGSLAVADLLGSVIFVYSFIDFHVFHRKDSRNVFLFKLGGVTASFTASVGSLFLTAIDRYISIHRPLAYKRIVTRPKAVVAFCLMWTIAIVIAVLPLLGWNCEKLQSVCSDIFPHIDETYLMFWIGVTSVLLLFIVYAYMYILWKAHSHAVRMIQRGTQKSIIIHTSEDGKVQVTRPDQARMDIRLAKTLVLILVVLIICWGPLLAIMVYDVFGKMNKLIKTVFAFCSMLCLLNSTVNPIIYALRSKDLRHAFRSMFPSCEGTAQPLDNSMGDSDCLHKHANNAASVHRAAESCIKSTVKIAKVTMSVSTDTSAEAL
T2 sequence (P34972 whole entry): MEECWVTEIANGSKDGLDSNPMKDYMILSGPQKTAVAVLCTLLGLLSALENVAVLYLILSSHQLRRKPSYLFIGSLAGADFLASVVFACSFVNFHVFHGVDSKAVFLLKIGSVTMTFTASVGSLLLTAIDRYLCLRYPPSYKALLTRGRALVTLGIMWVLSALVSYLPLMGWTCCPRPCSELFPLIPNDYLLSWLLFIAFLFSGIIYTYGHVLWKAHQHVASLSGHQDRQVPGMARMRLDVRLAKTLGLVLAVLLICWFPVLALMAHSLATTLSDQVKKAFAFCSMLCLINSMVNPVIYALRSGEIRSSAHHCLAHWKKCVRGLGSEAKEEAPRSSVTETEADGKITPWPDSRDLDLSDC

| SMILES | Ratio (Homo sapiens) | pKi (Cannabinoid receptor 1 [1]) | pKi (Cannabinoid receptor 1 [2]) | pKi (Cannabinoid receptor 2 [3]) | pKi (Cannabinoid receptor 1 [4]) | pKi (Cannabinoid receptor 2 [5]) |
| --- | --- | --- | --- | --- | --- | --- |
| Cc1c(C(=O)NN2CCCCC2)nn2c3ccc(Cl)cc3c3cc(Cl)ccc3c12 | 80 | – | – | – | – | – |
| Cc1c(C(=O)NN2CCCCC2)nn(-c2c(Cl)cc(Cl)cc2Cl)c1-c1ccc(Cl)cc1Cl | – | 6.58 | 6.83 | 5.96 | – | – |
| Cc1cc(Cl)ccc1-c1c(C)c(C(=O)NN2CCCCC2)nn1-c1c(Cl)cc(Cl)cc1Cl | – | 6.60 | 6.82 | 5.75 | – | – |
| Cc1cc(Cl)cc(C)c1-c1c(C)c(C(=O)NN2CCCCC2)nn1-c1ccc(Cl)cc1Cl | – | 6.71 | 6.94 | 6.12 | – | – |
| O=C(NN1CCCCC1)c1nn(-c2ccc(Cl)cc2Cl)c2c1CCc1cc(Cl)ccc1-2 | – | – | – | – | 7.82 | 6.64 |

More lines, main results first:

| Ratio (Homo sapiens) | pKi (Cannabinoid receptor 1 [1]) | pKi (Cannabinoid receptor 1 [2]) | pKi (Cannabinoid receptor 2 [3]) | SMILES | pKi (Cannabinoid receptor 1 [4]) | pKi (Cannabinoid receptor 2 [5]) |
| --- | --- | --- | --- | --- | --- | --- |
| – | 7.39 | 7.83 | 6.31 | O=C(NN1CCCCC1)c1nn(-c2ccc(Cl)cc2Cl)c2c1CCCCc1cc(Cl)ccc1-2 | – | – |
| – | 7.74 | 8.26 | – | O=C(NN1CCCCC1)c1nn(-c2ccc(Cl)cc2Cl)c2c1CCCc1cc(Cl)ccc1-2 | 12.46 | 7.70 |
| – | 7.47 | 7.75 | 5.98 | Cc1c(C(=O)NN2CCCCC2)nn(-c2ccc(Cl)cc2Cl)c1-c1ccc(Cl)cc1Cl | – | – |
| – | 7.79 | 8.23 | 5.95 | Cc1cc(Cl)ccc1-c1c(C)c(C(=O)NN2CCCCC2)nn1-c1ccc(Cl)cc1Cl | – | – |
